Source: ChEMBL document CHEMBL4304813 (ACS Med Chem Lett, 2019)
≈ marks a conversion by molar mass, not a printed value. Calls of active or inactive are those of the source. No cut-off for these calls is given here.

Columns and labels:
[1] = Microsomal stability in human liver microsomes assessed as intrinsic clearance at 1 uM in presence of NADPH/phosphate buffer by LC-MS/MS analysis; type: ADME, Microsome; conditions: read-out: CLH
[2] = Aqueous solubility of the compound; type: physicochemical; conditions: buffer
[3] = Growth inhibition of human HC04 cells assessed as decrease in cell viability after 72 hrs by CellTiter96 AQueous non radioactive cell proliferation assay
Outline: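 HC-04 is a human hepatocyte-derived line rich in drug-metabolizing enzymes. Anti-proliferative activity is reported as GI50.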

[4] = Solubility in PBS at pH 7.4 under shaking condition by HPLC analysis; type: physicochemical
Mus musculus [5] = species: Mus musculus; assay: Potency index, ratio of ITZ IC50 to test compound IC50 for inhibition of Hedgehog signaling pathway in mouse ASZ001 cells assessed as decrease in Gli1 mRNA expression after 48 hrs by qRT-PCR analysis; type: cell-based
Mus musculus [6] = species: Mus musculus; assay: Inhibition of Hedgehog signaling pathway in mouse C3H10T1/2 cells assessed as reduction in recombinant mouse sonic hedgehog/oxysterol-induced Gli1 mRNA expression by q-PCR analysis; type: cell-based
[7] = Microsomal stability in human liver microsomes assessed as half-life at 1 uM in presence of NADPH/phosphate buffer by LC-MS/MS analysis; type: ADME, Microsome
[8] = Inhibition of Hedgehog signaling pathway in mouse ASZ001 cells assessed as decrease in Gli1 mRNA expression after 48 hrs by qRT-PCR analysis; type: cell-based; conditions: ASZ001, 48 h
Outline: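 Hh-dependent murine basal cell carcinoma line ASZ001; read-out is Gli1 mRNA expression. IC50 given as mean ± SEM of at least two separate experiments, each run in triplicate.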

[9] = Solubility in PBS at pH 4 under shaking condition by HPLC analysis; type: physicochemical
[10] = Drug level in human liver microsomes treated with 1-(4-(4-(((2S,4R)-2-(2,4-dichlorophenyl)-2-methyl-1,3-dioxolan-4-yl)methoxy)phenyl)piperazin-1-yl)-3-(3-hydroxyphenyl)propan-1-one formation at 1 uM in presence of NADPH by LC-MS/MS analysis; type: ADME, Microsome
MEF = assay: Inhibition of Hedgehog signaling pathway in Sufu-deficient mouse MEF cells assessed as decrease in Gli1 mRNA expression by q-PCR analysis relative to control; type: cell-based
[11] = Drug level in human liver microsomes treated with 1-(4-(4-(((2S,4R)-2-(2,4-dichlorophenyl)-2-methyl-1,3-dioxolan-4-yl)methoxy)phenyl)piperazin-1-yl)-2-(3-hydroxyphenyl)ethanone assessed as increase in 1-(4-(((2S,4R)-2-(2,4-dichlorophenyl)-2-methyl-1,3-dioxolan-4-yl)methoxy)phenyl)piperazine formation at 1 uM in presence of NADPH by LC-MS/MS analysis; type: ADME, Microsome
[12] = Drug metabolism in human liver microsomes assessed as increase in oxidized metabolite formation at 1 uM in presence of NADPH by LC-MS/MS analysis; type: ADME, Microsome
[13] = Drug metabolism in human liver microsomes assessed as increase in 1-(4-(((2S,4R)-2-(2,4-dichlorophenyl)-2-methyl-1,3-dioxolan-4-yl)methoxy)phenyl)piperazine formation at 1 uM in presence of NADPH by LC-MS/MS analysis; type: ADME, Microsome

Structure (SMILES) | microsomal CLint at 1 µM [1] | half-life at 1 µM [7] | IC50 [8] | also measured
C[C@]1(c2ccc(Cl)cc2Cl)OC[C@@H](COc2ccc(N3CCN(C(=O)CCc4cccc(O)c4)CC3)cc2)O1 | 218 µL/min/mg | 3.2 min | 81 nM | solubility [2]: Soluble; GI50 at 72 h [3]: 13200 nM; solubility [4]: 0.03 µM (≈ 0.0171 µg/mL); Ratio IC50 (Mus musculus [5]): 2; inhibition (Mus musculus [6]): Active
C[C@]1(c2ccc(Cl)cc2Cl)OC[C@@H](COc2ccc(N3CCN(C(=O)CCCc4ccc(O)cc4)CC3)cc2)O1 |  |  | 470 nM | 
COc1cccc(CCC(=O)N2CCN(c3ccc(OC[C@@H]4CO[C@](C)(c5ccc(Cl)cc5Cl)O4)cc3)CC2)c1 |  |  | 460 nM | 
C[C@]1(c2ccc(Cl)cc2Cl)OC[C@@H](COc2ccc(N3CCN(C(=O)N/N=C/c4cccc(O)c4)CC3)cc2)O1 |  |  | 120 nM | 
C[C@]1(c2ccc(Cl)cc2Cl)OC[C@@H](COc2ccc(N3CCN(C(=O)CCc4ccc(O)cc4)CC3)cc2)O1 |  |  | 260 nM | 
C[C@]1(c2ccc(Cl)cc2Cl)OC[C@@H](COc2ccc(N3CCN(C(=O)/C=C/c4ccc(O)cc4)CC3)cc2)O1 |  |  | 360 nM | 
C[C@]1(c2ccc(Cl)cc2Cl)OC[C@@H](COc2ccc(N3CCN(C(=O)c4ccccn4)CC3)cc2)O1 |  |  | 1420 nM | 
C[C@]1(c2ccc(Cl)cc2Cl)OC[C@@H](COc2ccc(N3CCN(C(=O)c4ccc([N+](=O)[O-])cc4)CC3)cc2)O1 |  |  | 160 nM | 
C[C@]1(c2ccc(Cl)cc2Cl)OC[C@@H](COc2ccc(N3CCN(C(=O)CCc4ccccc4)CC3)cc2)O1 |  |  | 230 nM | 
C[C@]1(c2ccc(Cl)cc2Cl)OC[C@@H](COc2ccc(N3CCN(C(=O)/C=C/c4cccc(O)c4)CC3)cc2)O1 |  |  | 220 nM | 
C[C@]1(c2ccc(Cl)cc2Cl)OC[C@@H](COc2ccc(N3CCN(C(=O)CCc4ccc(O)c(O)c4)CC3)cc2)O1 | 105 µL/min/mg | 6.6 min | 89 nM | solubility [4]: 0.84 µM (≈ 0.494 µg/mL)
C[C@]1(c2ccc(Cl)cc2Cl)OC[C@@H](COc2ccc(N3CCN(C(=O)c4cccc(O)c4)CC3)cc2)O1 | 43 µL/min/mg | 15.9 min | 260 nM | 
C[C@]1(c2ccc(Cl)cc2Cl)OC[C@@H](COc2ccc(N3CCN(C(=O)c4ccc(N)cc4)CC3)cc2)O1 |  |  | 280 nM | 
C[C@]1(c2ccc(Cl)cc2Cl)OC[C@@H](COc2ccc(N3CCN(C(=O)c4cccnc4)CC3)cc2)O1 |  |  | 1300 nM | 
C[C@]1(c2ccc(Cl)cc2Cl)OC[C@@H](COc2ccc(N3CCN(CCCc4cccc(O)c4)CC3)cc2)O1 | 50 µL/min/mg | 14 min | 870 nM | solubility [4]: 0.02 µM (≈ 0.0112 µg/mL); solubility [9]: 0.13 µM (≈ 0.0725 µg/mL)
C[C@]1(c2ccc(Cl)cc2Cl)OC[C@@H](COc2ccc(N3CCNCC3)cc2)O1 | 13.7 µL/min/mg | 50.7 min | 22 nM | Drug uptake [10]: Active; solubility [2]: Soluble; GI50 at 72 h [3]: 27300 nM; inhibition (MEF): inactive; Drug uptake [11]: Active; inhibition (Mus musculus [6]): Active
C[C@]1(c2ccc(Cl)cc2Cl)OC[C@@H](COc2ccc(N3CCN(C(=O)c4ccncc4)CC3)cc2)O1 |  |  | 570 nM | 
C[C@]1(c2ccc(Cl)cc2Cl)OC[C@@H](COc2ccc(N3CCN(C(=O)c4ccc(O)cc4)CC3)cc2)O1 |  |  | 580 nM | 
C[C@@]1(c2ccc(Cl)cc2Cl)OC[C@@H](COc2ccc(N3CCN(C(=O)N/N=C/c4cccc(O)c4)CC3)cc2)O1 |  |  | 580 nM | 
CCC(C)n1ncn(-c2ccc(N3CCN(c4ccc(OCC5COC(Cn6cncn6)(c6ccc(Cl)cc6Cl)O5)cc4)CC3)cc2)c1=O (stereo unspecified) [ITRACONAZOLE] |  |  | 140 nM | inhibition (MEF): inactive; inhibition (Mus musculus [6]): Active
C[C@]1(c2ccc(Cl)cc2Cl)OC[C@@H](COc2ccc(N3CCN(C(=O)Cc4cccc(O)c4)CC3)cc2)O1 | 33.9 µL/min/mg | 20.4 min | 380 nM | Drug metabolism [12]: Metabolite_Detected; Drug metabolism [13]: Metabolite_Detected
C[C@]1(c2ccc(Cl)cc2Cl)OC[C@@H](COc2ccc(N3CCN(C(=O)N/N=C/c4ccc(O)cc4)CC3)cc2)O1 | 60 µL/min/mg | 11.4 min | 960 nM | solubility [4]: 0.02 µM (≈ 0.0117 µg/mL); solubility [9]: 0.05 µM (≈ 0.0293 µg/mL)
